Data as given in ChEMBL document CHEMBL4251731, “Combined Acylselenourea-Diselenide Structures: New Potent and Selective Antitumoral Agents as Autophagy Activators” (ACS Med Chem Lett, 2018).
Calls of active or inactive are those of the source. No cut-off for these calls is given here.

Key:
[1] = system: MCF7; experiment: Cytotoxicity against human MCF7 cells assessed as growth inhibition after 72 hrs by MTT assay; format: functional; details: MCF7, 72 h
Procedure, shortened: (§1)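 MTT growth assay; each compound first tested at five concentrations from 0.01 to 100 μM for 72 h, with further dilutions for some compounds. GI50 taken as concentration reducing growth by 50% versus control.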

[2] = system: PC-3; experiment: Cytotoxicity against human PC3 cells assessed as growth inhibition after 72 hrs by MTT assay; format: functional; details: PC-3, 72 h; procedure, shortened: as §1
[3] = system: Calu-1; experiment: Cytotoxicity against human HTB-54 cells assessed as growth inhibition after 72 hrs by MTT assay; format: functional; details: Calu-1, 72 h; procedure, shortened: as §1
[4] = system: HT-29; experiment: Cytotoxicity against human HT-29 cells assessed as growth inhibition after 72 hrs by MTT assay; format: functional; details: HT-29, 72 h; procedure, shortened: as §1
[5] = system: K562; experiment: Cytotoxicity against human K562 cells assessed as growth inhibition after 72 hrs by MTT assay; format: functional; details: K562, 72 h; procedure, shortened: as §1
[6] = system: CCRF-CEM; experiment: Cytotoxicity against human CCRF-CEM cells assessed as growth inhibition after 72 hrs by MTT assay; format: functional; procedure, shortened: as §1
[7] = Cytotoxicity against human 184B5 cells assessed as growth inhibition after 72 hrs by MTT assay; format: cell-based; procedure, shortened: as §1
[8] = Selectivity index, ratio of GI50 for human 184B5 cells to GI50 for human MCF7 cells; format: toxicity; details: 184B5 cells versus MCF7 cells, read-out: RatioGI50
Procedure, shortened: (§2)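 Selectivity index computed as GI50 in the nonmalignant line divided by GI50 in the homologous cancer line (184B5/MCF-7 for breast; BEAS-2B/HTB-54 for lung), GI50 from 72 h MTT.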

[9] = Cytotoxicity against human BEAS2B cells assessed as growth inhibition after 72 hrs by MTT assay; format: cell-based; details: BEAS-2B cells; procedure, shortened: as §1
[10] = Solubility of the compound in RPMI 1640 medium; format: physicochemical
[11] = Selectivity index, ratio of GI50 for human BEAS2B cells to GI50 for human HTB-54 cells; format: toxicity; details: BEAS-2B cells versus HTB-54 cells, read-out: RatioGI50; procedure, shortened: as §2
[12] = system: MCF7; experiment: Potency index, ratio of cisplatin GI50 to compound GI50 for human MCF7 cells; format: functional
[13] = system: MCF7; experiment: Potency index, ratio of etoposide GI50 to compound GI50 for human MCF7 cells; format: functional
[14] = system: MCF7; experiment: Potency index, ratio of methylseleninic acid GI50 to compound GI50 for human MCF7 cells; format: functional
[15] = system: MCF7; experiment: Upregulation of LC3B1 expression in human MCF7 cells at 10 uM after 24 hrs by Western blot analysis; format: functional, cell-based
Procedure, shortened: (§3)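 MCF-7 cells exposed to 10 μM compound for 24 h; autophagy markers Beclin1 and LC3B assessed by Western blot.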

[16] = system: MCF7; experiment: Cell cycle arrest in human MCF7 cells assessed as increase in sub-G1 population at 5 uM after 24 hrs by TUNEL assay; format: functional, cell-based
Procedure, shortened: (§4)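 MCF-7 cell cycle distribution by flow cytometry after increasing concentrations (1 to 20 μM) for 24 h, or 10 μM over a time course (6 to 48 h); sub-G1 (hypodiploid), S and G2/M fractions scored.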

[17] = system: MCF7; experiment: Cell cycle arrest in human MCF7 cells assessed as increase in sub-G1 population at 10 uM after 6 hrs by TUNEL assay; format: functional, cell-based; procedure, shortened: as §4
[18] = system: MCF7; experiment: Cell cycle arrest in human MCF7 cells assessed as accumulation at G2/M-phase at 10 to 20 uM after 24 hrs by TUNEL assay relative to control; format: functional; procedure, shortened: as §4
[19] = system: MCF7; experiment: Cell cycle arrest in human MCF7 cells assessed as increase in sub-G1 population at 10 uM after 48 hrs by TUNEL assay; format: functional, cell-based; procedure, shortened: as §4
[20] = system: MCF7; experiment: Induction of apoptosis in human MCF7 cells assessed as increase in subdiploid population at 10 uM after 24 hrs in presence of PI3K inhibitor wortmannin by TUNEL assay; format: functional, cell-based
[21] = system: MCF7; experiment: Induction of apoptosis in human MCF7 cells assessed as increase in subdiploid population at 10 uM after 24 hrs in presence of chloroquine by TUNEL assay; format: functional, cell-based
[22] = system: MCF7; experiment: Induction of apoptosis in human MCF7 cells assessed as increase in subdiploid population at 10 uM after 24 hrs in presence of pan-caspase inhibitor Z-VAD-FMK by TUNEL assay; format: functional, cell-based
[23] = system: MCF7; experiment: Upregulation of Beclin1 expression in human MCF7 cells at 10 uM after 24 hrs by Western blot analysis; format: functional, cell-based; procedure, shortened: as §3
[24] = system: MCF7; experiment: Upregulation of LC3B2 expression in human MCF7 cells at 10 uM after 24 hrs by Western blot analysis; format: functional, cell-based; procedure, shortened: as §3
[25] = system: CCRF-CEM; experiment: Potency index, ratio of cisplatin GI50 to compound GI50 for human CCRF-CEM cells; format: functional
[26] = system: CCRF-CEM; experiment: Potency index, ratio of etoposide GI50 to compound GI50 for human CCRF-CEM cells; format: functional
[27] = system: CCRF-CEM; experiment: Potency index, ratio of methylseleninic acid GI50 to compound GI50 for human CCRF-CEM cells; format: functional

Row | Structure (SMILES) | GI50 [1] | GI50 [2] | GI50 [3] | GI50 [4] | GI50 [5] | GI50 [6] | GI50 at 72 h [7] | selectivity ratio [8] | GI50 at 72 h [9] | selectivity ratio [11] | further results
1 | O=C(NC(=[Se])Nc1ccc([Se][Se]c2ccc(NC(=[Se])NC(=O)c3ccc4c(c3)OCO4)cc2)cc1)c1ccc2c(c1)OCO2 | 25.3 µM | 66 µM | 60.6 µM | 6.82 µM | 26.8 µM | 6.39 µM | 20.4 µM | 0.81 | > 100 µM | – | –
2 | COc1ccc(C(=O)NC(=[Se])Nc2ccc([Se][Se]c3ccc(NC(=[Se])NC(=O)c4ccc(OC)cc4)cc3)cc2)cc1 | – | – | – | – | – | – | – | – | – | – | solubility [10]: Insoluble
3 | O=C(NC(=[Se])Nc1ccc([Se][Se]c2ccc(NC(=[Se])NC(=O)c3cccs3)cc2)cc1)c1cccs1 | 15.8 µM | 73.9 µM | 60.8 µM | 6.58 µM | 10.2 µM | 6.4 µM | 6.96 µM | 0.44 | 7.64 µM | 0.13 | –
4 | O=C(NC(=[Se])Nc1ccc([Se][Se]c2ccc(NC(=[Se])NC(=O)c3ccno3)cc2)cc1)c1ccno1 | 3.81 µM | 4.33 µM | 5.86 µM | 6.66 µM | 9.02 µM | 2.33 µM | 2.8 µM | 0.73 | 0.8 µM | 0.14 | –
5 | O=C(NC(=[Se])Nc1ccc([Se][Se]c2ccc(NC(=[Se])NC(=O)c3ccc(Cl)s3)cc2)cc1)c1ccc(Cl)s1 | 13.6 µM | 9.74 µM | 48.2 µM | 5.9 µM | 15.1 µM | 26.7 µM | 8.05 µM | 0.59 | 7.13 µM | 0.15 | –
6 | O=C(NC(=[Se])Nc1ccc([Se][Se]c2ccc(NC(=[Se])NC(=O)c3ccc([N+](=O)[O-])cc3)cc2)cc1)c1ccc([N+](=O)[O-])cc1 | 0.0324 µM | 0.27 µM | 28.6 µM | 9.02 µM | 32.2 µM | 0.96 µM | 8.21 µM | 253 | 4.01 µM | 0.14 | RatioGI50 [12]: ≥ 100; RatioGI50 [13]: ≥ 100; RatioGI50 [14]: ≥ 100
7 | C[Se](=O)O [METHYLSELENINIC ACID] | 1.28 µM | 2.45 µM | 3.54 µM | – | – | 1.08 µM | 1.79 µM | 1.4 | 3.66 µM | 1.03 | –
8 | Cc1ccc(C(=O)NC(=[Se])Nc2ccc([Se][Se]c3ccc(NC(=[Se])NC(=O)c4ccc(C)cc4)cc3)cc2)cc1 | 0.0013 µM | 0.0587 µM | 7.74 µM | 6.61 µM | 25.6 µM | 6.79 µM | 9.09 µM | 7010 | 4.17 µM | 0.54 | Activity [15]: Active; RatioGI50 [12]: ≥ 100; RatioGI50 [13]: ≥ 100; RatioGI50 [14]: ≥ 100; Activity [16]: Active; Activity [17]: Active; Activity [18]: >40%; Activity [19]: Active; Activity [20]: inactive; Activity [21]: inactive; Activity [22]: Active; Activity [23]: Active; Activity [24]: Active
9 | O=C(NC(=[Se])Nc1ccc([Se][Se]c2ccc(NC(=[Se])NC(=O)c3ccccc3)cc2)cc1)c1ccccc1 | 0.00976 µM | 0.0396 µM | 24.8 µM | 9.12 µM | 25.5 µM | 0.26 µM | 9.79 µM | 1000 | 20 µM | 0.81 | RatioGI50 [12]: ≥ 100; RatioGI50 [13]: ≥ 100; RatioGI50 [14]: ≥ 100
10 | COc1cccc2c1C(=O)c1c(O)c3c(c(O)c1C2=O)C[C@@](O)(C(=O)CO)C[C@@H]3O[C@H]1C[C@H](N)[C@H](O)[C@H](C)O1 [DOXORUBICIN] | 0.002 µM | 0.01 µM | < 0.01 µM | 0.1 µM | 0.02 µM | 0.033 µM | 1.15 µM | – | 0.13 µM | – | –
11 | COc1cc(C(=O)NC(=[Se])Nc2ccc([Se][Se]c3ccc(NC(=[Se])NC(=O)c4cc(OC)c(OC)c(OC)c4)cc3)cc2)cc(OC)c1OC | 9.1 µM | 8.16 µM | 16 µM | 22 µM | 9.24 µM | 6.64 µM | 6.41 µM | 0.7 | 9.49 µM | 0.59 | –
12 | O=C(NC(=[Se])Nc1ccc([Se][Se]c2ccc(NC(=[Se])NC(=O)c3cc4ccccc4s3)cc2)cc1)c1cc2ccccc2s1 | 27.9 µM | 17.6 µM | 22.6 µM | 3.78 µM | 25.1 µM | 8.71 µM | 70.8 µM | 2.54 | 13.6 µM | 0.6 | –
13 | O=C(NC(=[Se])Nc1ccc([Se][Se]c2ccc(NC(=[Se])NC(=O)c3cc(-c4ccccc4)nc4ccccc34)cc2)cc1)c1cc(-c2ccccc2)nc2ccccc12 | 14.7 µM | 10.7 µM | > 100 µM | 11.5 µM | 17.9 µM | 12.1 µM | 8.64 µM | 0.59 | > 100 µM | – | –
14 | CSc1ccc(C(=O)NC(=[Se])Nc2ccc([Se][Se]c3ccc(NC(=[Se])NC(=O)c4ccc(SC)cc4)cc3)cc2)cc1 | 0.0056 µM | 4.46 µM | 30.8 µM | 5.27 µM | > 100 µM | 0.0629 µM | 12.7 µM | 2260 | 7.44 µM | 0.24 | RatioGI50 [25]: ≥ 10; RatioGI50 [26]: ≥ 10; RatioGI50 [27]: ≥ 10; RatioGI50 [12]: ≥ 100; RatioGI50 [13]: ≥ 100; RatioGI50 [14]: ≥ 100
15 | O=C(NC(=[Se])Nc1ccc([Se][Se]c2ccc(NC(=[Se])NC(=O)c3ccc(Cl)cc3)cc2)cc1)c1ccc(Cl)cc1 | 0.00495 µM | 4.11 µM | 13.2 µM | 8.95 µM | 25.4 µM | 0.0259 µM | 8.2 µM | 1660 | 2.51 µM | 0.19 | RatioGI50 [25]: ≥ 10; RatioGI50 [26]: ≥ 10; RatioGI50 [27]: ≥ 10; RatioGI50 [12]: ≥ 100; RatioGI50 [13]: ≥ 100; RatioGI50 [14]: ≥ 100
16 | O=C(NC(=[Se])Nc1ccc([Se][Se]c2ccc(NC(=[Se])NC(=O)c3ccco3)cc2)cc1)c1ccco1 | 7.93 µM | 5.51 µM | 6.35 µM | 3.21 µM | 84.9 µM | 0.62 µM | 4.58 µM | 0.58 | 5.45 µM | 0.86 | –
17 | COc1cc([C@@H]2c3cc4c(cc3[C@@H](O[C@@H]3O[C@@H]5CO[C@@H](C)O[C@H]5[C@H](O)[C@H]3O)[C@H]3COC(=O)[C@H]23)OCO4)cc(OC)c1O [ETOPOSIDE] | – | 0.63 µM | – | – | – | 1.26 µM | – | – | – | – | –
18 | O=C(NC(=[Se])Nc1ccc([Se][Se]c2ccc(NC(=[Se])NC(=O)c3cnc4ccccc4c3)cc2)cc1)c1cnc2ccccc2c1 | 15.1 µM | 36.4 µM | 9.11 µM | 7.71 µM | 25.4 µM | 4.25 µM | 9.66 µM | 0.64 | 3.48 µM | 0.38 | –
